NR3A LBD binder: modulates the human NR3A ligand-binding domain; NR3A LBD differential scanning fluorimetry, Tm shift; 0% = protein alone, 100% = glycine-bound protein; Tm shift relative to glycine control, % at 25 µM; 2.5% of 340,000 active;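 active = melting temperature shift of at least 10% of the positive control shift, at one fixed dose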
XBP1 UPR activ: activators of adaptive arm of unfolded protein response (XBP1); CHO-XBP1 luciferase reporter, IRE1-XBP1 UPR activation, luminescence; percent of tunicamycin response, DMSO as zero; activation, % at 20 µM; 0.33% of 330,000 active;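 active = versus positive control, 20 µM dose yields 30% or more activation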;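 note: 100% = tunicamycin at 10 µg/mL and 0% = DMSO only wells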
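Material: CHO cell line with stable XBP1 luciferase reporter; schedule: 16-18 h cell attachment at 37 °C, then 6 h compound exposure; signal: glow luminescence from Steady-Glo reagent; medium: serum-containing F12 medium, 10% FBS; benchmarks: tunicamycin 10 µg/mL and vehicle-only wells; read-out: percent activation relative to tunicamycin reference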
UPR CHOP act: apoptotic UPR (CHOP) activation; CHO-CHOP luciferase reporter, luminescence; percent of tunicamycin response over DMSO baseline; activation, % at 10 µM; 0.34% of 330,000 active; AID 449763;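 active = at 10 µM dose, activation of 40% or more, normalized to positive control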;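 note: 100% = tunicamycin at 10 µg/mL and 0% = DMSO alone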
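Dosing – one dose, 10 µM in 0.5% DMSO · System – CHO-CHOP cells, stable luciferase reporter of PERK-eIF2a-CHOP signalling · Input – 500 cells/well · Control set – tunicamycin 10 µg/mL final as positive, DMSO-only wells as negative · Timing – 6 h compound treatment, 37 °C · Measure – % activation vs tunicamycin · Technique – luminescence read with Steady-Glo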
MPTP block: inhibitors of mitochondrial permeability transition pore | isolated mouse mitochondria, Ca2+ swelling absorbance, 30 min | AID 602449 | inhibition, % at 10 µM | 1.4% of 360,000 active;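 active = inhibition of 50% or more, scaled per plate between neutral and stimulator controls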;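 note: 0% = DMSO wells given calcium and 100% = 1 mM EGTA wells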
aDG glyco act: increases alpha dystroglycan glycosylation; Pro5-aDG cells, alpha-DG glycosylation AlphaScreen (IIH6); 0% Pro5, 100% B10-LARGE cell signal; AID 624168; activation, % at 10 µM; 0.22% of 360,000 active;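 active = activation of at least 8% versus controls, or a plate z-score of at least 8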;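 note: Pro5 are CHO cells carrying HIG-tagged alpha-DG that lacks glycosylation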
CHOP inhibitor: inhibitors of CHOP induction in ER stress response. inhibition, % at 10 µM. CHO-K1 CHOP-promoter luciferase, tunicamycin-induced, 15-18 h. 3.8% of 220,000 active;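 active = compounds that reduced the stress-induced luciferase reporter signal by more than about 70% of percent inhibition, limit read from the data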;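 note: 0% = tunicamycin plus vehicle and 100% = wells without tunicamycin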
* marks the source's active call; other numbers are inactive results; . = no result shown. Rows were chosen to be rich in hits. Some 5.6% of all compounds tested hit in one or more screens of this group.

SMILES	NR3A LBD binder	XBP1 UPR activ	UPR CHOP act	MPTP block	aDG glyco act	CHOP inhibitor
O=c1nc(Nc2ccccc2)sc2ccc([N+](=O)[O-])cc12	19.9*	-1.7	2.1	-0.4	0.3	-12.7
CC(=O)Nc1ccc(NC(=O)CSc2nnc(-c3ccco3)o2)cc1	-1.8	-1.7	1.8	-0.1	-0.2	-1.4
Cc1nnc(Sc2cc(NCCCO)c([N+](=O)[O-])c3nonc23)s1	-4.0	.	.	6.0	0.0	-50.8
COc1ccc(C(=O)Nc2cc(C)c3c(=O)oc4ccccc4c3n2)cc1	0.2	0.8	-1.5	1.4	0.4	88.3*
CC1(C)CC(=O)C=C(c2ccc(-c3ccccc3)cc2)C1=O	.	.	.	-0.9	0.0	.
COc1ccc(C=NNC(=S)NC23CC4CC(CC(C4)C2)C3)cc1OC	-6.3	.	.	0.7	3.8	.
NC(=O)CC(NC(=O)Cc1cccc2ccccc12)c1ccc(N2CCN(c3ccc(F)cc3)CC2)c([N+](=O)[O-])c1 (centres undefined)	-3.7	-2.0	-1.2	-0.4	-0.4	94.3*
CCOC(=O)CCn1nc(-c2ccc(Cl)cc2)cc1N	10.2*	-0.3	5.2	-1.0	0.0	18.8
CC(C)(C)CC(=O)NC(=S)NCCc1ccccc1	2.9	2.7	2.6	-0.1	0.1	70.2*
Cc1ccc(C(=O)OCC(=O)Nc2sccc2C(N)=O)cc1NC(=O)c1ccco1	-17.8	3.2	0.9	0.3	-0.3	71.9*
CC1(NC(=O)CSc2nnc(-c3c[nH]c4ccccc34)n2C2CC2)CCS(=O)(=O)C1 (centres undefined)	3.1	1.1	-0.3	1.5	-0.1	.
Nc1nn(S(=O)(=O)c2ccccc2)cc1-c1cccc([N+](=O)[O-])c1	22.2*	-1.0	2.1	0.1	0.4	23.1
O=C1CC(c2ccco2)Cc2nc(Nc3nc(-c4ccccc4)c4ccccc4n3)ncc21 (centres undefined)	-0.1	-4.9	1.6	0.2	-0.3	92.8*
CCOC(=O)c1cnn(-c2cc(C)nc3c(-c4ccccc4)c(C)nn23)c1N	-0.4	-1.1	0.4	3.9	0.4	81.4*
CC1=NN(C(=O)Cn2nc([N+](=O)[O-])c(Br)c2C)C(O)(C(F)(F)F)C1 (centres undefined)	-0.1	-2.8	1.2	-0.7	0.2	9.7
Cc1cc(C)c(-c2cc(C(=O)Nc3cc(C)ccc3C)[nH]n2)c(O)c1	2.4	3.6	0.7	0.1	0.0	.
COc1ccc(C(=O)NC(=S)Nc2ccc([N+](=O)[O-])cc2C)cc1OC	28.5*	-1.3	-0.9	-0.1	0.3	79.2*
O=c1c(Cc2c(F)cccc2Cl)c(O)ccn1CCc1ccccn1	0.3	0.8	0.0	0.5	1.0	4.2
Cc1sc2nc(N3CCOCC3)[nH]c(=O)c2c1-c1ccccc1	1.3	-0.1	1.4	0.7	0.0	11.8
Clc1cccc(Cl)c1CNCCCSc1ncccn1	0.4	-0.2	2.5	1.1	0.0	.
COc1ccc2nc(C(F)(F)C(F)(F)F)c(C#N)c(N)c2c1	21.9*	-2.4	1.0	5.1	-0.2	81.2*
COc1ccc(C2CC(c3cccs3)=NN2C(=O)CSc2nc3c(cnn3-c3ccccc3)c(=O)[nH]2)cc1 (centres undefined)	-26.6	0.0	4.3	0.7	-0.6	76.0*
CCOC1=C2[C@H](c3ccccc3)N(S(=O)(=O)c3ccc(C)cc3)C(C(C)(C)C)[C@H]2n2c(=O)n(-c3ccccc3)c(=O)n2C1 (some centres undefined)	.	.	.	3.2	-0.2	.
Oc1ccccc1CN(Cc1ccco1)CC(O)COCc1ccc(Cl)cc1 (centres undefined)	-6.3	-3.0	-1.7	8.6	0.2	83.5*
N#Cc1ccccc1S(=O)(=O)N1CCN(C(=O)C2CC(=O)N(c3ccc4c(c3)OCCO4)C2)CC1 (centres undefined)	-0.9	-2.6	0.7	-0.1	0.3	.
SMILES	NR3A LBD binder	XBP1 UPR activ	UPR CHOP act	MPTP block	aDG glyco act	CHOP inhibitor
O=C(NCc1ccc(F)cc1F)[C@@H]1CCCN1C(=O)[C@@H]1CCCN1C(=O)c1cccs1	.	.	.	0.4	-0.2	.
CCCN1C(=O)C(=O)c2cc(C)ccc21	-1.3	15.7	2.4	1.4	-0.1	.
O=C(NCCCn1ccnc1)c1nc(Cn2cc(Br)cn2)no1	0.5	-3.2	-1.6	0.4	-0.1	.
Cc1ccc(NC(=O)/C=C\C(=O)NCC(=O)O)cc1	0.9	-0.8	-1.2	0.4	0.1	13.3
COC(=O)c1ccc(CN(c2ccc(C(=O)O)c(O)c2)S(=O)(=O)c2ccc(Cl)c([N+](=O)[O-])c2)cc1	21.5*	.	.	12.1	-0.1	.
CCCn1c(C)nc2c(c1=O)c1nc3ccccc3nc1n2CCC1=CCCCC1	1.9	1.6	1.7	1.4	-0.3	89.4*
Cc1cc(C)n(-c2ccc(C(=O)Nc3nc4ccccc4s3)cc2)n1	14.6*	7.3	5.2	-2.1	0.0	90.4*
[N-]=C=C1C(=S)NC(=O)[C@H]([n+]2ccccc2)[C@H]1c1ccc(Cl)cc1	11.8*	-3.2	1.9	-3.0	0.1	13.4
CCCCn1c(N)c(N(C)C(=O)c2cc3c(s2)CCCCC3)c(=O)[nH]c1=O	-2.7	0.8	2.0	-2.0	0.3	.
CCCCC(=O)OCC(=O)Nc1ccc(OC(F)F)cc1	13.1*	-0.1	0.6	-2.1	0.1	10.9
Cc1ccc(N(CC(=O)NC(C)c2ccccc2)S(=O)(=O)c2c(C)noc2C)cc1 (centres undefined)	-4.5	-2.5	-3.1	0.1	-0.1	.
COCCN(Cc1ccc(OC)cc1)c1c(C)nc2ccc(C(=O)Nc3ccc(NC(C)=O)cc3)cn12	.	.	.	-0.3	-0.2	.
COc1cccc(COC(=O)c2cc(S(=O)(=O)N3CCCCC3)ccc2N2CCOCC2)c1OC	19.5*	-2.7	-1.1	-0.2	-0.2	.
COC(=O)C1=C(O)/C(=C\c2ccc(CNC(=O)C(=O)Nc3ccc(C)cc3)o2)N=C1C	-2.5	-4.5	3.0	4.7	0.1	69.1
CCn1nnc(-c2ccccc2NS(=O)(=O)c2ccc(C(=O)OC)cc2)n1	12.2*	-2.7	-2.6	6.5	0.5	-2.5
COc1c(Cl)cc(Cl)cc1C(=O)Nc1ccc(NC(=O)c2cccs2)cc1	213.9*	-2.8	0.2	0.2	1.1	50.0
O=C(c1ccc(Cl)c([N+](=O)[O-])c1)N(c1ccccn1)c1ccccn1	15.4*	1.2	0.7	0.1	0.2	8.6
COc1c(NC=O)c2c(c([N+](=O)[O-])c1OC)C(=O)OC2	-0.5	.	.	-1.8	0.3	.
CCCC(=O)c1ccc(N2CCN(C(=O)c3ccccc3)CC2)c(F)c1	-0.4	-1.6	2.7	2.4	1.8	28.7
[O-][n+]1onc2c1CCc1c-2nn(-c2ccccc2Cl)[n+]1[O-]	1.3	-8.8	-2.6	-2.3	0.0	96.0*
O=C(NCCc1c[nH]c2ccccc12)c1ccc2c(c1)OCO2	21.6*	-4.0	6.9	0.8	0.1	.
COc1ccc(C(=O)NC2CC2)cc1OC1CCN(Cc2cc(C)c(C)cc2C)CC1	102.5*	-3.3	0.5	-0.3	0.0	.
C/C(CCc1oc2ccc(Cl)cc2c1-c1ccc(C)o1)=N\O	0.3	-1.5	2.9	4.3	-0.2	74.8*
CCN(CC)S(=O)(=O)c1ccc(OC(C)C)c(NC(=O)C2=COCCO2)c1	-2.0	-1.1	-0.1	-1.0	0.5	.

Screening results from PubChem.
